This sample holds only a part of the variants without activity.
B1: tRNA (parent)
chain: GUUCCGUUGGCGUAAUGGUAACGCGUCUCCCUCCUAAGGAGAAGACUGCGGGUUCGAGUCCCGUACGGAACG

Variants of: B1
Experiment: yeast fitness relative to wild type (ratio to wild type); higher = fitter; tRNA-Arg(CCU), competitive growth, 37 C, YPD
Method in brief: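 Changes in genotype frequencies gave Darwinian fitness relative to wild type. Frequencies were read by 100-nucleotide paired-end sequencing of gene amplicons before and after pooled Saccharomyces cerevisiae strains, carrying tRNA-Arg(CCU) gene variants at the native locus, were competed in YPD at 37°C for 24 hours in six replicates. A genotype was kept only with ≥ 100 starting reads, and estimates < 0.5 were set to 0.5.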
Variant U19A A21G C27U C33U G56A has a yeast fitness of at most 0.5.
Work on G18U A45G yielded a yeast fitness of 0.758.
In the case of U19A A20U U35C, the yeast fitness is reported as 0.82.
With G18C G23A G25C U26C A37G A43C C55G G68A the yeast fitness was at most 0.5.
In the case of G18C U35A A65C, the yeast fitness is reported as at most 0.5.
U19A A20G C24U A43G G48C showed a yeast fitness of at most 0.5.
With G18C G48A the yeast fitness was 0.571.
For U19A A37U C55G, the yeast fitness was 0.593.
With G18C C29U A69C the yeast fitness was at most 0.5.
With G18C G67U the yeast fitness was 0.632.
In the case of G18C G67A, the yeast fitness is reported as 0.728.
G18C G67C gave a yeast fitness of 0.656.
G18U U26A U47C showed a yeast fitness of at most 0.5.
For G18C U59C, the yeast fitness was 0.559.
For U19A A36G A42C C66A, the yeast fitness was at most 0.5.
In the case of G18C U35G G41C C66G, the yeast fitness is reported as at most 0.5.
U19A A20G C49U U59C C62G gave a yeast fitness of at most 0.5.
G18U C24U A69U gave a yeast fitness of at most 0.5.
With U19A A37U C55G U64A the yeast fitness was at most 0.5.
With G18C C29U G39A C49U G56C the yeast fitness was at most 0.5.
With G18C C33A the yeast fitness was 0.592.
Work on U19A A20C C31G yielded a yeast fitness of at most 0.5.
G18C G52A C62G gave a yeast fitness of 0.55.
For U19A A21G C29G, the yeast fitness was 0.543.
G18C U19A U28G A40C showed a yeast fitness of at most 0.5.
With G18C C30U C31U G48A the yeast fitness was at most 0.5.
For G18C U26C G50C, the yeast fitness was at most 0.5.
For U19A A20U G51C, the yeast fitness was 0.836.
G18C C27G U28C U47C U59A A65G gave a yeast fitness of 0.61.
In the case of U19A A20G C29A A40C G50C, the yeast fitness is reported as at most 0.5.
G18C G50U U53A showed a yeast fitness of at most 0.5.
In the case of U19A A42G A65C A69C A70G, the yeast fitness is reported as at most 0.5.
Variant G18C U28G has a yeast fitness of 0.727.
Work on G18C C31U C46U yielded a yeast fitness of at most 0.5.
Work on G18C G23C U53A A69C yielded a yeast fitness of at most 0.5.
Work on U19A A21U C24A U28C U53C C60G yielded a yeast fitness of at most 0.5.
Work on G18C U19C C29A C30G yielded a yeast fitness of at most 0.5.
G18C C34G A45C gave a yeast fitness of at most 0.5.
In the case of G18C C60U A70U, the yeast fitness is reported as at most 0.5.
With G18C C27A U28A A42U the yeast fitness was at most 0.5.
G18C G44U showed a yeast fitness of 0.554.
Variant G18C G44C has a yeast fitness of 0.637.
In the case of G18C C33G A40G C61U, the yeast fitness is reported as at most 0.5.
With G18C C31U A43U the yeast fitness was 0.588.
For G18C G51A, the yeast fitness was 0.518.
For G18C U32C A57U, the yeast fitness was at most 0.5.
Work on G18C G38U G51A yielded a yeast fitness of at most 0.5.
Work on G18C G56C C62U yielded a yeast fitness of at most 0.5.
With U19A A36G G50U U59A the yeast fitness was at most 0.5.
U19A A37U G68U gave a yeast fitness of at most 0.5.
Variant G18C U26C C29G C31G C33U C46A A69C has a yeast fitness of at most 0.5.
G18C C27G C46A G58A U59A showed a yeast fitness of at most 0.5.
U19A A40G G51A gave a yeast fitness of at most 0.5.
Variant G18C C27U A69C has a yeast fitness of 0.502.
For U19A A42C, the yeast fitness was 0.862.
In the case of U19A A42U, the yeast fitness is reported as 0.949.
G18C U28C C30U A43G C55U showed a yeast fitness of at most 0.5.
Variant U19A A21G A43C G51C G68C has a yeast fitness of at most 0.5.
Work on G18C C27U G38A G39C yielded a yeast fitness of 0.521.
For G18C C30U A42G C55A, the yeast fitness was 0.533.
For G18U A20U, the yeast fitness was 0.722.
Variant G18C U53A has a yeast fitness of at most 0.5.
U19A A36U A45U C49U U64A A70U showed a yeast fitness of 0.788.
Work on U19A A43G A57C A65U yielded a yeast fitness of at most 0.5.
Work on G18C C62A yielded a yeast fitness of at most 0.5.
Variant G18C C62U has a yeast fitness of 0.611.
G18C U32G A57C C62U gave a yeast fitness of at most 0.5.
G18C G52C showed a yeast fitness of 0.819.
With G18C C31G A42G the yeast fitness was 0.505.
Variant G18C C30G U32C has a yeast fitness of at most 0.5.
With G18C C49A C61G the yeast fitness was 0.694.
G18C C30G C62G showed a yeast fitness of at most 0.5.
With G18C C49G the yeast fitness was 0.734.
In the case of G18C C49U, the yeast fitness is reported as 0.607.
With U19A A43G the yeast fitness was 0.867.
For G18C G51A C66A, the yeast fitness was 0.537.
G18C U53G C60A showed a yeast fitness of at most 0.5.
Variant G18C G23A G25C A37G A43C A65C has a yeast fitness of at most 0.5.
With G18C G44A G68A the yeast fitness was at most 0.5.
G18C G56C gave a yeast fitness of 0.524.
Variant G18C G56A has a yeast fitness of 0.739.
Variant G18U C33U C34U C66A A70C has a yeast fitness of at most 0.5.
For G18C C30G U32C U53A, the yeast fitness was at most 0.5.
U19A A42G G68U gave a yeast fitness of at most 0.5.
G18C G41A A42C G50C A70G gave a yeast fitness of at most 0.5.
G18C C29U A37G gave a yeast fitness of at most 0.5.
For G18C C33G A40G G58A U64A, the yeast fitness was 0.59.
Work on G18C U19G C27U A43U yielded a yeast fitness of at most 0.5.
With U19A A37G A65G the yeast fitness was 0.707.
U19A A40U showed a yeast fitness of 1.07.
G18C C29U C46U A57G gave a yeast fitness of 0.636.
With G18C C33A G39C G41C G44C the yeast fitness was at most 0.5.
For G18C G25C U28G A42G C49U A57U, the yeast fitness was 0.557.
Work on G18C C30G A65C yielded a yeast fitness of 0.541.
U19A A36U C61U gave a yeast fitness of at most 0.5.
G18C C60G A65G showed a yeast fitness of 0.544.
Work on G18C C31G A36C A45G A65G yielded a yeast fitness of 0.595.
G18C U19G A20G C33A U35C showed a yeast fitness of at most 0.5.
For G18C C31A A37G G58C, the yeast fitness was at most 0.5.
With G18C U19G A45C the yeast fitness was 0.73.
In the case of G18C C29U G50C, the yeast fitness is reported as at most 0.5.
Work on G18C U26A A45G C62G yielded a yeast fitness of 0.556.
G18C C60G A70C gave a yeast fitness of at most 0.5.
With G18C C33G C49G the yeast fitness was at most 0.5.
G18C G23A G25C A37G A43C C55G showed a yeast fitness of at most 0.5.
G18U U26A gave a yeast fitness of 0.623.
For G18C C30U C33U C49U, the yeast fitness was 0.608.
For G18C C27A C55U G63C, the yeast fitness was at most 0.5.
For G18C U26A C55G, the yeast fitness was at most 0.5.
In the case of G18C G44A G67U, the yeast fitness is reported as at most 0.5.
In the case of G18U U26A A69U, the yeast fitness is reported as at most 0.5.
In the case of G18C C27G, the yeast fitness is reported as 0.61.
In the case of G18C C27U, the yeast fitness is reported as 0.71.
Work on G18C C27A yielded a yeast fitness of 0.555.
In the case of G18C C49U A69U, the yeast fitness is reported as at most 0.5.
G18C U28G C61U A65C showed a yeast fitness of at most 0.5.
With G18C G23C the yeast fitness was 0.577.
G18C G23A showed a yeast fitness of at most 0.5.
U19A A37U G41C showed a yeast fitness of at most 0.5.
Variant G18C C27U C62G G63A C66G A69G has a yeast fitness of at most 0.5.
Variant G18C C49G A65U has a yeast fitness of 0.66.
Work on G18C C29U C34U G58C yielded a yeast fitness of at most 0.5.
For G18C C29G A45G C66U A69C, the yeast fitness was at most 0.5.
Variant G18C U47C G51A has a yeast fitness of at most 0.5.
With G18C C30U U64A the yeast fitness was at most 0.5.
For G18U, the yeast fitness was 0.844.
With U19A A21U C24A U28C the yeast fitness was at most 0.5.
Variant G18C G68A has a yeast fitness of 0.619.
Variant G18C G23A G25C A37G A43C C55G G68A has a yeast fitness of 0.551.
Variant U19A A36C A40G A57C has a yeast fitness of at most 0.5.
With G18C C31A the yeast fitness was 0.634.
With G18C G23C G39A C55A the yeast fitness was 0.696.
Variant G18C C29G C31G A57C has a yeast fitness of 0.549.
Variant G18C C62A G68C has a yeast fitness of at most 0.5.
Work on G18C G25A G38C G41A yielded a yeast fitness of at most 0.5.
In the case of G18C G50A U59C, the yeast fitness is reported as at most 0.5.
In the case of G18C G39C, the yeast fitness is reported as 0.683.
G18U A36C G67C gave a yeast fitness of at most 0.5.
With G18C C46A the yeast fitness was 0.726.
G18C C46U gave a yeast fitness of 0.626.
G18C U19A U28G A40C C62G C66G showed a yeast fitness of at most 0.5.
For U19A A40G C55G A65C, the yeast fitness was 0.534.
Variant G18C C30U A45C A69U has a yeast fitness of at most 0.5.
Variant G18C C55U G67C has a yeast fitness of 0.565.
Work on U19A A37G yielded a yeast fitness of 0.657.
G18C C60G showed a yeast fitness of at most 0.5.
With G18C C24U A43C C46U G63C C66U the yeast fitness was at most 0.5.
In the case of G18C C29G U47C, the yeast fitness is reported as at most 0.5.
With G18C G41C G44C C55A the yeast fitness was at most 0.5.
U19A A21C C31G G41A A43C showed a yeast fitness of at most 0.5.
In the case of U19A A36G C46A, the yeast fitness is reported as 0.69.
In the case of G18C C27U C55G, the yeast fitness is reported as 0.67.
U19A A40G C55G A70G gave a yeast fitness of at most 0.5.
G18C U35A A45C gave a yeast fitness of 0.671.
With G18C U64A the yeast fitness was 0.593.
Work on U19A A37U G41C G67A yielded a yeast fitness of at most 0.5.
With G18C G51A A57G C66A the yeast fitness was at most 0.5.
With G18C C29U C49G the yeast fitness was at most 0.5.
With G18C C30G the yeast fitness was at most 0.5.
G18C C30A showed a yeast fitness of 0.642.
In the case of G18U U26A G56A G67A, the yeast fitness is reported as 0.578.
G18C U53C A57C gave a yeast fitness of at most 0.5.
For G18C C66A A69U, the yeast fitness was at most 0.5.
With G18C G23A G25C A37G A43C C55G C62A G68A the yeast fitness was at most 0.5.
With G18U U32C A57G the yeast fitness was 0.568.
In the case of G18C U19G C27U A43U G67U, the yeast fitness is reported as at most 0.5.
Work on U19A yielded a yeast fitness of 1.

— the RNAGym collection of RNA variant scans (doi:10.1126/science.aae0568)
